Experimental data pooled from the literature.
Compare with care: the assays were run in different laboratories.
CDK6 with cyclin D1: Cyclin-dependent kinase 6, with cyclin D1 (CDK6, Homo sapiens, UniProt Q00534)
CDK6 with cyclin D3: Cyclin-dependent kinase 6, with cyclin D3 (CDK6, Homo sapiens, UniProt Q00534)

target | read-out | action | method | tested at | measurement | result | SMILES
CDK6 with cyclin D1 | cell-free assay | – | – | 0.5 µM | remaining signal | 97% | O=C1Nc2ccc(Cl)cc2C1=Cc1cc(Cl)c(O)c(Cl)c1
CDK6 with cyclin D3 | enzyme activity | inhibitor | – | 5 µM | remaining activity | 114% | O=C(Nc1cnn(-c2csc(C(=O)NC3COC3)c2)c1)Nc1ccccc1Cl
CDK6 with cyclin D3 | cell-free assay | – | – | 0.5 µM | remaining signal | 26% | N#CCCc1ccc2c(c1)-c1[nH]c3ccc([N+](=O)[O-])cc3c1CC(=O)N2
CDK6 with cyclin D3 | enzyme activity | inhibitor | – | 1 µM | inhibition | < 10% | CCCS(=O)(=O)Nc1ccc(F)c(C(=O)c2c[nH]c3ncc(-c4ccc(Cl)cc4)cc23)c1F
CDK6 with cyclin D3 | enzyme activity | inhibitor | – | 5 µM | remaining activity | 92.6% | O=C(Nc1cnn(-c2csc(C(=O)NC3COC3)c2)c1)Nc1c(F)cccc1Cl
CDK6 with cyclin D3 | enzyme activity | inhibitor | radiometric | 1 µM | remaining activity | 97% | CC(C)(C)c1nc2c(s1)c1nc(N)ncc1c1ccc(NS(=O)(=O)c3c(F)cccc3F)c(F)c12
CDK6 with cyclin D3 | enzyme activity | inhibitor | – | 1 µM | activity vs control | 101% | Cc1ccc(C(=O)NCc2ccsc2)cc1C#Cc1cn(C(C)C)c2ncnc(N)c12
CDK6 with cyclin D1 | cell-free assay | – | – | 0.5 µM | remaining signal | 99% | O=C1NC(=O)c2cc(Nc3ccc(F)cc3)c(Nc3ccc(F)cc3)cc21
Cyclin-dependent kinase 6 (CDK6, Homo sapiens, UniProt Q00534) | enzyme activity | inhibitor | radiometric | 2 µM | inhibition | 40.4% | Cn1cnc(Br)c1C1=CN(c2ncnc3[nH]cnc23)CCS1
CDK6 with cyclin D3 | enzyme activity | inhibitor | – | 1 µM | inhibition | -8% | CN1CC(Oc2cnc(C#N)cc2-c2ccn3nc(NC(=O)C4CC4)cc3c2)C1
CDK6 with cyclin D3 | enzyme activity | inhibitor | – | 1 µM | remaining activity | 96.4% | CC(C)(O)[C@H]1CC[C@H](Nc2ccc3ncc(-c4cccc(C(F)(F)F)c4)n3n2)CC1
CDK6 with cyclin D3 | enzyme activity | inhibitor | – | 0.3 µM | inhibition | 13% | CCN(CC)CCNC(=O)c1c(C)[nH]c(/C=C2\C(=O)Nc3ccc(F)cc32)c1C
CDK6 with cyclin D3 | enzyme activity | inhibitor | – | 10 µM | remaining activity | 83% | CCCOc1ccc(OC)c(F)c1C(=O)c1ccc(C(=O)N[C@@H]2CNC[C@H]2NC(=O)c2ccc3[nH]ncc3c2)cc1
CDK6 with cyclin D3 | enzyme activity | inhibitor | – | 0.3 µM | inhibition | -11% | CNC(=O)c1cc(Oc2ccc(NC(=O)Nc3ccc(Cl)c(C(F)(F)F)c3)cc2)ccn1
CDK6 with cyclin D1 | enzyme activity | inhibitor | radiometric | 1 µM | remaining activity | 104% | CC(C)(C)c1nc(-c2cccc(NS(=O)(=O)c3c(F)cccc3F)c2F)c(-c2ccnc(N)n2)s1
CDK6 with cyclin D3 | enzyme activity | inhibitor | – | 10 µM | inhibition | 38% | Cc1ccc(Nc2nccc(N(C)c3ccc4c(C)n(C)nc4c3)n2)cc1S(N)(=O)=O
CDK6 with cyclin D3 | enzyme activity | inhibitor | radiometric | 1 µM | remaining activity | 31% | Cc1cnc(NC2CCOCC2)nc1-n1cnc(C(=O)NC(CN)c2cc(F)cc(Cl)c2)c1 (centres unmarked)
